Compound activity deposited in PubChem BioAssay by several laboratories.
sdo1 growth = growth rescue of sdo1-depleted yeast, primary screen, S. cerevisiae, bone marrow failure model | z-score at 10 µM | S. cerevisiae sdo1-depleted JHY4D growth rescue, OD600 30 h; active compounds read high; pdr5 snq2 efflux-pump mutant strain | AID 817, 2007 | actives 0.21% (n = 140,000);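 active = z-score above 3 at both the 24 hr and the 30 hr optical density reads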;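 note: z-score against mean and SD of all compound wells on the same plate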
Autophagy HCS = autophagy modulators in MEF cells, primary screen, imaging, high-content, MEF GFP-LC3. MEF GFP-LC3 puncta imaging; test concentration mostly 10 µM. calls only at 10 µM (by protocol). actives 0.98% (n = 190,000). AID 463193, 2010;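 active = percentage of spot-positive cells more than 3 SD above its plate mean, without a fluorescence outlier flag or 80% toxicity; inconclusive = no clear call, values can overlap the other calls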;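 note: spot-positive cell cutoff set from DMSO-treated cells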
ROMK primary = ROMK potassium channel modulators, primary screen, cell-based, thallium flux, MLSMR library; ATP-sensitive inward rectifier potassium channel 1 (Homo sapiens), P48048; Tet-inducible ROMK, thallium flux fluorescence; actives lie on both sides; B-score at 10 µM; actives 2% (n = 130,000); AID 1918, 2009;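 active = signal ratio slope over the read window, or its plate-corrected B-score, at least 3 SD from the plate mean, either direction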;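 note: B-score of the F/F0 ratio slope over 7 to 12 s after thallium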
ABCB1 block = ABCB1 efflux pump inhibitors, primary screen, cell-based, multiplex, flow cytometry, ABCG2 counter-screen; AID 1326, 2008; actives 0.067% (n = 190,000); ATP-dependent translocase ABCB1 (Homo sapiens), P08183; inhibition, % at 6.6 µM; CCRF-Adr cells, JC-1 efflux; in the data active = inhibition above about 40%;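 note: 0% = vehicle and 100% = reference inhibitor; higher value means more JC-1 retained so stronger ABCB1 efflux block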
Target sequence (P08183 whole entry, looked up): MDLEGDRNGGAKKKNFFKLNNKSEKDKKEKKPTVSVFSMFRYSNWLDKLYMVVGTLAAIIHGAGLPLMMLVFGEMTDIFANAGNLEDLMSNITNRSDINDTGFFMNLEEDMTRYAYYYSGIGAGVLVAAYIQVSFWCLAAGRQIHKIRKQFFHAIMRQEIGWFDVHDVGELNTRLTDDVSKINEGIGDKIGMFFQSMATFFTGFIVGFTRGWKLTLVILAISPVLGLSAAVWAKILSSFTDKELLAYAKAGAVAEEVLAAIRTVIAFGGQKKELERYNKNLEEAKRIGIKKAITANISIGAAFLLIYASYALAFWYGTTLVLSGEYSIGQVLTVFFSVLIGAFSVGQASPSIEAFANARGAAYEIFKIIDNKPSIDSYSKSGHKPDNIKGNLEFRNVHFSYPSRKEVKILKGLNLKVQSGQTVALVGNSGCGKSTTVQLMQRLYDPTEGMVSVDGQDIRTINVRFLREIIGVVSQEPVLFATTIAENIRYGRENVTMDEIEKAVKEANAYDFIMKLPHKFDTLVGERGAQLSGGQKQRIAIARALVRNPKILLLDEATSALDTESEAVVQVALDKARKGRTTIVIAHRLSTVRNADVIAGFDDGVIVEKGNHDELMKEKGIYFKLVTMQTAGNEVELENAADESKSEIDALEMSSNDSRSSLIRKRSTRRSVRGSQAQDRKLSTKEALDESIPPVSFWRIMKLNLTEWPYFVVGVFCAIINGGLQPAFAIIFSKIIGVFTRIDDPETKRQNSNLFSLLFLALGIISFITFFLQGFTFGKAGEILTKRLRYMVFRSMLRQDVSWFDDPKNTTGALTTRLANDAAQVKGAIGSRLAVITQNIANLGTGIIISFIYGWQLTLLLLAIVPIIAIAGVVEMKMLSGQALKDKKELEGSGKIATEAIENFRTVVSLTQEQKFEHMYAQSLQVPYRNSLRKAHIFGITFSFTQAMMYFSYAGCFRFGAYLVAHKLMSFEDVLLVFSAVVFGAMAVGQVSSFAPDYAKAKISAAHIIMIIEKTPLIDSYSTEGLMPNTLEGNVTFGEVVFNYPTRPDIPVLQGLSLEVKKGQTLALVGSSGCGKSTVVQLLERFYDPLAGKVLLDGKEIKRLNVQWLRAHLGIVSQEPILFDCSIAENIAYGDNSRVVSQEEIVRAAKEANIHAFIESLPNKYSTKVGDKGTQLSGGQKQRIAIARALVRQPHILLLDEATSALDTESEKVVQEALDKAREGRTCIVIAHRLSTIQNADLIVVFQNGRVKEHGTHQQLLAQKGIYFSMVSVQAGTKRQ
ABCG2 block = ABCG2 efflux pump inhibitors, primary screen, multiplex with ABCB1, IgMXP3 cells, flow cytometry | Broad substrate specificity ATP-binding cassette transporter ABCG2 (Homo sapiens), Q9UNQ0 | AID 1325, 2008 | JC-1 efflux | inhibition, % at 6.6 µM | actives 0.1% (n = 190,000);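 active = inhibition above 80%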;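 note: 0% = DMSO and 100% = nicardipine control wells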
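Test system: IgMXP3 (ABCG2) plus far-red-tagged CCRF-Adr (ABCB1) cells. Reagent: JC-1 dye as substrate. Timing: 10 min exposure at 25 °C with rotation, no wash. Measured by: flow cytometric JC-1 green MFI at 530 nm. Read-out: percent efflux inhibition, scaled nicardipine 100% to DMSO 0%. Control set: nicardipine and DMSO wells.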
Insulin prom up = insulin promoter activators in MIN6 cells, imaging, high-content screening, mouse beta cells. MIN6 insulin promoter-GFP reporter; active compounds read high. actives 0.3% (n = 190,000). z-score at 5 µM;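 active = z-score above 3 at 5 µM with at least 500 cells counted in the well; inconclusive = wells under 500 cells, flagged as cytotoxic or low count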
* marks the source's active call; other numbers are inactive results; i = inactive; ? = inconclusive; . = not tested or not shown; + = active, no number; [ ] = dose if it differs, or a comment. This is a sample that favours compounds with a hit; in the whole collection about 2.3% have one here.

SMILES	sdo1 growth	Autophagy HCS	ROMK primary	ABCB1 block	ABCG2 block	Insulin prom up
CN1C(=O)C(CC(=O)NCC2CCCCC2)SC1=Nc1ccccc1 (stereo not drawn)	.	i	-1.8	1	6	-0.04
Cc1cccc(OCCN2C(=O)C(=O)c3cc(C)ccc32)c1	.	+	2.5	0	2	-0.1
CCCCn1c(SCC(=O)O)nc2ccccc21	0.72	i	.	-3	-2	3.5*
Cc1cc(N/N=C/c2ccc([N+](=O)[O-])o2)nc2ccccc12	.	+	-0.69	0	1	.
CCOc1ccc(-n2c(SCc3ccc([N+](=O)[O-])cc3)nnc2-c2ccc(OC)cc2)cc1	-0.28	i	.	0	-2	.
CCN1/C(=C/C=C/c2oc3ccc(-c4ccccc4)cc3[n+]2CC)Oc2ccc(-c3ccccc3)cc21	.	.	.	+	.	?
Cc1ccc(NC(=O)c2ccccc2NS(=O)(=O)c2ccc(Cl)s2)cc1S(=O)(=O)N1CCOCC1	0.11	i	-3.1*	0	0	-0.08
CCn1nc(C(=O)Nc2nc3ccc(C)cc3s2)c2ccccc2c1=O	-0.72	+	1.3	2	36	-0.14
Cc1ccc(F)c(NC(=O)/C(C#N)=C(\O)c2ccc(C(C)(C)C)cc2)c1	.	i	5.7*	-1	0	0.26
Cc1nn(CC(=O)Nc2ccc(S(=O)(=O)N(C)C)cc2)c(C)c1[N+](=O)[O-]	-0.43	i	0.68	0	7	0.33
CCn1c2ccc(OC)cc2c2nc3ccccc3nc21	-1.1	i	-0.047	1	2	0.05
COc1ccc(N2CC(C(=O)Nc3ccc(S(=O)(=O)N4CCOCC4)cc3)CC2=O)cc1 (stereo not drawn)	.	i	-0.7	0	1	-0.1
CCC(C)C(=O)Nc1nnc(SCC(=O)NC(C)(C)C)s1 (stereo not drawn)	.	i	0.26	0	2	1.1
COc1ccc(-c2nc(/C=C3\C(C)=Nc4ccccc43)c(O)o2)cc1	.	+	1.2	1	0	-0.08
CNC(=O)c1c(NC(=O)c2cccc(N3C(=O)CCC3=O)c2)sc2c1CCCC2	.	.	.	.	.	0.18
COc1cc([N+](=O)[O-])ccc1NC(=O)CSc1nccn1C	.	i	-0.6	1	32	0.8
CCO[C@@H]1OC(C(=O)N2CCN(Cc3ccc4c(c3)OCO4)CC2)=C[C@H](C2CCCCC2)[C@H]1CCCO	.	i	.	1	0	-0.53
COC(=O)c1ccc(N2CCN(C)CC2)c(NC(=O)COc2ccc(OC)cc2)c1	1.1	+	.	2	7	.
Cc1cc(C)cc(NC(=O)/C=C/c2ccc([N+](=O)[O-])s2)c1	0.11	i	0.4	0	0	6*
O=C(Nc1ccccc1)c1ccccc1O	-0.54	i	.	0	3	-0.47
C[C@H](NC(=O)c1ccco1)C(=O)Nc1ccc(S(=O)(=O)N2CCCC2)cc1	1.1	i	.	0	28	-0.43
CC(C)c1cc(C(=O)OCC(=O)NC(=O)NCc2ccco2)c(O)c(C(C)C)c1	.	i	0.15	-1	-2	-0.47
O=C(Nc1ccon1)c1sc2cc(F)ccc2c1Cl	-0.29	+	.	1	20	-0.17
O=c1c(Br)c(N2CCCCC2)cnn1-c1ccccc1	.	i	-1.1	0	3	-0.39
Cc1ccc(NC(=O)CCl)c(C)c1	.	i	0.73	1	9	3.5*
SMILES	sdo1 growth	Autophagy HCS	ROMK primary	ABCB1 block	ABCG2 block	Insulin prom up
Cc1nc(-n2[nH]c3c(c2=O)CCCC3)[nH]c(=O)c1Cc1ccccc1	-1.1	+	.	-1	-2	.
C=CCn1c(SCc2c(C)noc2C)nc2ccccc2c1=O	-0.56	i	2.7	2	4	-0.91
COc1cc(SC)ccc1C(=O)Nc1ccc(Br)cn1	.	.	.	.	.	-1.8
COC(=O)C1=C(NC(=O)c2ccccc2C)CCS1	.	+	1.7	1	3	0.63
O=C1NCCN(Cc2cccc(Oc3ccccc3)c2)C1CC(=O)N1CCCO1 (stereo not drawn)	.	i	-1.2	1	6	-0.42
Cc1cccc(Nc2nnc(SCC(=O)NC(=O)Nc3ccc4c(c3)OCCO4)s2)c1	-0.7	i	0.019	-1	-3	0.25
COc1ccc(N2C(=O)[C@@H]3[C@H](C2=O)[C@H]2c4ccccc4C=CN2[C@@H]3C(C)=O)cc1	-0.61	i	-3.6*	0	8	0.27
COc1cc(/C=N/NC(N)=O)ccc1OCC(=O)Nc1cc(C)c(C)cc1Br	.	+	-0.0047	0	0	0.36
COc1cc(/C=N\Nc2ccc([N+](=O)[O-])cc2)ccc1OCC(=O)Nc1ccc(C)c(C)c1	0.99	+	.	2	1	.
CC(NC(=O)Cn1cc(C(F)(F)F)ccc1=O)c1ccc(F)cc1 (stereo not drawn)	.	i	-0.35	0	1	0.7
Cc1ccc(C)c2[nH]c(=O)c(CN(CCN3CCCC3)C(=O)Nc3cccc(Cl)c3)cc12	-1.2	+	-0.9	3	4	.
O=C1CC(c2ccc(F)cc2)C(n2cncn2)C(O)=C1C1NCCc2ccccc21 (stereo not drawn)	.	i	1.3	0	-1	-1.1
COc1ccc(C(=O)c2sc3nc(-c4ccc(OC)cc4)ccc3c2N)cc1	0.08	+	-0.96	0	-6	0.68
O=C(Nc1ccc(N2CCCC2)cc1)c1ccc(Br)o1	0.01	i	.	0	0	-0.69
CCOc1ccc2c(c1)C(c1ccc(C)o1)=NNC(c1ccncc1)=N2	.	+	-0.4	1	8	0.06
CCc1ccc(/C=N/NC(=O)c2cc(C3CC3)nc3ccccc23)s1	-0.77	i	3.2*	1	54	.
CCc1ccc(CCC(=O)Nc2sc3c(c2C#N)CCCC3)o1	-1.3	+	.	0	2	-0.19
Cc1cc(C)cc(SCc2noc(C(=O)NCc3ccccc3)c2C(=O)NCc2ccccc2)c1	.	.	.	.	.	1.1
Cc1c(Cc2ccccc2)sc(NC(=O)/C=C/c2cccc3ccccc23)c1C(N)=O	-0.01	+	.	-1	-12	-0.39
CCc1nnc(NC(=O)c2cc(S(=O)(=O)N3CCCCC3)ccc2N2CCOCC2)s1	.	+	0.9	0	-1	-0.03
COc1ccccc1NC(=O)Nc1nnc(CC(=O)Nc2ccccc2C)s1	.	i	0.83	-2	-7	1.4
Nc1nc2ccccc2n1CCOc1ccccc1Cl	-1.3	i	-3.9*	1	7	-0.3
